Assay results taken from publication PMC4297623 (Nature, 2011).
Like-named read-outs stand apart in the source and are kept apart here.

Columns and labels:
EBI2 [1] = molecular target: T1, EBI2 (Homo sapiens, UniProt P32249); format: cell-based
RS11846 cells = assay: Transwell migration of RS11846 cells; format: cell-based; conditions: transwell assay
31 different GPCRs = assay: Panel of GPCR assays; format: cell-based
[2] = tested on: Parental cells lacking the EBI2 receptor; assay: Calcium mobilization in parental cell line lacking EBI2; format: cell-based; conditions: parental cell line without EBI2
[3] = tested on: EBI2 expressing cell line (M12); assay: Migration bioassay with EBI2 expressing reporter cell line; format: cell-based; conditions: attraction of EBI2 expressing cell line (Fig. S8c)
Method in brief: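 Chemoattraction bioassay: M12 reporter cells, with or without EBI2, exposed to the oxysterol ligand; read-out is migration of cells toward it. The same assay was also run on spleen and lymph node tissue extracts from wild-type and Ch25h-deficient mice.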

[4] = tested on: 8 different nuclear hormone receptors including LXR; assay: Panel of reporter gene assays against nuclear hormone receptors; format: cell-based; conditions: 8 nuclear hormone receptors including LXR
[5] = tested on: bone marrow-derived dendritic cells; assay: Transwell migration of bone marrow-derived dendritic cells; format: cell-based, mice; conditions: transwell assay
Method in brief: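 Dendritic cells derived from the bone marrow of wild-type and Ebi2(−/−) mice, tested side by side for transwell migration toward oxysterol test compounds. Samples run in quadruplicate.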

[6] = tested on: EBV-infected human B cell line; assay: Transwell migration of EBV-infected B cells; format: cell-based; conditions: transwell assay; bell shaped activity curve
Method in brief: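 Transwell chemotaxis of an EBV-infected human B cell line toward oxysterol test compounds in the lower chamber. Samples run in duplicate.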

EBI2 [7] = molecular target: T1, EBI2; assay: Calcium mobilization; format: cell-based
EBI2 [8] = molecular target: T1, EBI2; assay: GTPγ35S binding functional assay; format: biochemical
EBI2 [9] = molecular target: T1, EBI2; assay: Radioligand binding to membranes from EBI2 expressing CHO cells
[10] = tested on: Membranes from parental cells lacking EBI2 receptor; assay: Radioligand binding to membranes from parental cells lacking EBI2; conditions: data not shown
[11] = read-out: GTPγ^35S Binding EC50, n = 3-4, ± standard deviation
[12] = read-out: [^3H]-7α, 25-OHC Binding IC50, displacement of 10 nM 3H-7α, 25-OHC from membranes of EBI2 expressing CHO cells, n = 3-4, ± standard deviation
[13] = read-out: Ca^2+ Fluorescence EC50, FLIPR, CHO cells stably expressing EBI2, n = 3-4, ± standard deviation

T1 sequence (P32249 whole entry): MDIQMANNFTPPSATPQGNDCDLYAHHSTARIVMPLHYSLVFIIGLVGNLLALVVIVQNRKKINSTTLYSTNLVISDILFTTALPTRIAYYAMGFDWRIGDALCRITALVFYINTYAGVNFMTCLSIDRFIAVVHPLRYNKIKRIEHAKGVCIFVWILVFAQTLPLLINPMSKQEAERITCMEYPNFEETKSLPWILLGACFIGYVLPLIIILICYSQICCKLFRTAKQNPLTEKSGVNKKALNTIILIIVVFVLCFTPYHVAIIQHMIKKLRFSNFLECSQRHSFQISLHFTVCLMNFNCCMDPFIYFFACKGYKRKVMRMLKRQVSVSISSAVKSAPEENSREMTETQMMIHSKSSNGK

CO[C@H]1C=C2C[C@@H](O)CC[C@]2(C)[C@H]2CC[C@]3(C)[C@@H]([C@H](C)CCCC(C)C)CC[C@H]3[C@H]12 [7-methoxy derivate of 7β-OHC]
activation of EBI2 (EBI2 [1]; initial test of candidates (Fig. S3)): did not activate EBI2

C[C@H](CCCC(C)(C)O)[C@H]1CC[C@H]2[C@@H]3[C@H](O)C=C4C[C@@H](O)CC[C@]4(C)[C@H]3CC[C@]12C [7α, 25-OHC, 5-cholesten-3β, 7α, 25-triol]
chemoattraction of RS11846 cells (RS11846 cells; bell shaped activity curve): can potently attract
interaction with other GPCRs (31 different GPCRs): In none of these assays did we see a significant interaction
calcium response of parental cells lacking EBI2 [2]: did not respond
sensitivity of bioassay [3]: subnanomolar sensitivity
interaction with nuclear hormone receptors [4]: In none of these assays did we see a significant interaction
migration of BMDC from wild type and Ebi2(−/−) animals [5]: only wild type cells migrate
chemoattraction of EBV-infected B cells [6]: can potently attract
EC50 (EBI2 [7]): 2 ± 2 nM

C[C@@H](CO)CCC[C@@H](C)[C@H]1CC[C@H]2[C@@H]3[C@H](O)C=C4C[C@@H](O)CC[C@]4(C)[C@H]3CC[C@]12C [7α, 27-OHC]
interaction with other GPCRs (31 different GPCRs): In none of these assays did we see a significant interaction
interaction with nuclear hormone receptors [4]: In none of these assays did we see a significant interaction
EC50 (EBI2 [8]; [11]): 5 ± 2 nM
IC50 (EBI2 [9]; [12]): 362 ± 32 nM
EC50 (EBI2 [7]; [13]): 5 ± 4 nM

C[C@H](CCCC(C)(C)O)[C@H]1CC[C@H]2[C@@H]3[C@@H](O)C=C4C[C@@H](O)CC[C@]4(C)[C@H]3CC[C@]12C [7β, 25-OHC, cholest-5-ene-3β, 7β, 25-triol]
EC50 (EBI2 [1]): ~50 nM

C[C@@H](CO)CCC[C@@H](C)[C@H]1CC[C@H]2[C@@H]3[C@@H](O)C=C4C[C@@H](O)CC[C@]4(C)[C@H]3CC[C@]12C [7β, 27-OHC]
EC50 (EBI2 [8]; [11]): 125 ± 66 nM
IC50 (EBI2 [9]; [12]): > 10000 nM
EC50 (EBI2 [7]; [13]): 310 ± 261 nM

C[C@H](CCCC(C)(C)O)[C@H]1CC[C@H]2[C@@H]3CC=C4C[C@@H](O)CC[C@]4(C)[C@H]3CC[C@]12C [25-OHC]
EC50 (EBI2 [8]; [11]): 727 ± 232 nM
IC50 (EBI2 [9]; [12]): > 10000 nM
EC50 (EBI2 [7]; [13]): 3030 ± 2640 nM

[3H]C1(O)C=C2CC(O)CCC2(C)C2CCC3(C)C(C(C)CCCC(C)(C)O)CCC3C21 (stereo not drawn) [[^3H]-7α, 25-OHC]
binding of radioligand to membranes from parental cells [10]: did not bind

[3H]C1(O)C=C2CC(O)CCC2(C)C2CCC3(C)C(C(C)CCCC(C)(C)O)CCC3C21 (stereo not drawn) [[^3H]-7β, 25-OHC]
specific binding of radioligand to EBI2 membranes (EBI2 [9]; EBI2 membranes): no specific binding

CC(C)CCC[C@@H](C)[C@H]1CC[C@H]2[C@@H]3CC=C4C[C@@H](O)CC[C@]4(C)[C@H]3CC[C@]12C [cholesterol]
EC50 (EBI2 [8]): > 10000 nM
IC50 (EBI2 [9]): > 10000 nM
EC50 (EBI2 [7]): > 10000 nM

pertussis toxin
effect on oxysterol-mediated attraction of RS11846 cells (RS11846 cells; presence of pertussis toxin): could be blocked
